According to ChEMBL document CHEMBL4613249, “Serendipitous Discovery of Leucine and Methionine Depletion Agents during the Search for Polyamine Transport Inhibitors” (J Med Chem, 2020):
Activity calls are given as the source filed them. The calls are words filed in the database; no cut-off is given here.

Legend:
[1] = Toxicity in mouse at 1 mg/kg, ip measured over 24 hrs; format: organism-based; conditions: in vivo
[2] = test system: L3.6pl; test: Effect on polyamine level in human L3.6PL cells assessed as change in putrescine level at 2 to 7 uM measured after 72 hrs in presence of amine oxidase suppressor aminoguanidine by LCMS analysis; format: functional, cell-based; conditions: in the assay text read “by N-dansylation and HPLC analysis” for “by LCMS analysis”
Summary of the method: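 L3.6pl cells, 50,000 cells/mL in 10 mL per Petri dish with 1 mM aminoguanidine, plated overnight. Dosed with compound at 2, 5 or 7 μM from PBS stocks, then 72 h at 37°C. Intracellular polyamines measured by N-dansylation and HPLC, in duplicate, as nmol/mg protein against a parallel untreated control.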

[3] = test system: CHO-K1; test: Cytotoxicity against CHOK1 cells assessed as effect on cell growth at < 7 uM measured after 48 hrs by MTS assay; format: cell-based, Cricetulus griseus; conditions: chinese hamster, cho-k1, 48 h
[4] = test system: L3.6pl; test: Effect on polyamine level in human L3.6PL cells assessed as glutamic acid level per mg protein in supernatant at 5 uM measured after 72 hrs in presence of amine oxidase suppressor aminoguanidine by LCMS analysis (reference value: 23412 +/- 3983 pmol/mg)
[5] = test system: L3.6pl; test: Effect on polyamine level in human L3.6PL cells assessed as ornithine level per mg protein in supernatant at 5 uM measured after 72 hrs in presence of amine oxidase suppressor aminoguanidine by LCMS analysis (reference value: 10588 +/- 3212 pmol/mg); format: functional
[6] = test system: L3.6pl; test: Cytotoxicity against human L3.6PL cells assessed as reduction in cell viability at 1 uM measured after 72 hrs by MTS assay; format: cell-based
Summary of the method: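 L3.6pl cells given compound at increasing concentrations, alone or with Ant-44 fixed at 2 μM, for 72 h at 37°C. % cell growth by MTS against an untreated control run in parallel, in triplicate.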

[7] = test system: L3.6pl; test: Effect on polyamine level in human L3.6PL cells assessed as glutamic acid level per mg protein in supernatant at 2 uM measured after 72 hrs in presence of amine oxidase suppressor aminoguanidine by LCMS analysis (reference value: 23412 +/- 3983 pmol/mg)
[8] = test system: L3.6pl; test: Effect on polyamine level in human L3.6PL cells assessed as agmatine level per mg protein in supernatant at 2 uM measured after 72 hrs in presence of amine oxidase suppressor aminoguanidine by LCMS analysis (reference value: 101 pmol/mg); format: functional
[9] = test system: L3.6pl; test: Effect on polyamine level in human L3.6PL cells assessed as spermidine level per mg protein in supernatant at 5 uM measured after 72 hrs in presence of amine oxidase suppressor aminoguanidine by LCMS analysis (reference value: 339 pmol/mg); format: functional
[10] = target: Large neutral amino acids transporter small subunit 1 (Homo sapiens) (UniProt Q01650); test: Induction of LAT1-mediated polyamine efflux in aminoguanidine pretreated human L3.6PL cells assessed as reduction in cell viability at 5 uM measured after 72 hrs in presence of spermidine by MTS assay; format: cell-based
Summary of the method: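 L3.6pl cells pre-incubated 24 h with 250 μM aminoguanidine. Then given increasing compound plus putrescine, spermidine or spermine, each fixed at 1 or 5 μM, for 72 h at 37°C. Growth by MTS relative to untreated control.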

[11] = test system: CHO-K1; test: Potentiation of 0.5 uM N-(anthracenylmethyl) homospermidine-induced toxicity in CHOK1 cells assessed as increase in Ant-44-induced reduction in cell growth at 5 uM measured after 48 hrs in presence of amine oxidase suppressor aminoguanidine by microscopy analysis; format: functional, cell-based; conditions: Cricetulus griseus
Summary of the method: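 CHO K1 cells treated 48 h at 37°C with Ant-44 (0.5 μM) plus 5 μM compound, after 1 mM aminoguanidine pretreatment, were examined by microscope for cell number and shape versus untreated control cells.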

[12] = target: Large neutral amino acids transporter small subunit 1 (Homo sapiens) (UniProt Q01650); test: Inhibition of LAT1-mediated amino acid transport in human L3.6PL cells assessed as reduction in intracellular leucine level by measuring leucine level per mg protein in cell lysate at 7 uM measured after 72 hrs by LCMS analysis (reference value: 232 +/- 10 pmol/mg); format: cell-based
Summary of the method: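 L3.6pl cells (50,000 cells/mL, 10 mL, 1 mM aminoguanidine) were seeded in poly-lysine-treated 9 cm dishes and incubated overnight at 37°C. They were then dosed with compound at 2, 5 or 7 μM from PBS stocks (2, 5, 7 mM) and incubated 72 h. Runs were done in triplicate, with amino acid levels per mg protein.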

[13] = test system: L3.6pl; test: Effect on polyamine level in human L3.6PL cells assessed as ornithine level per mg protein in supernatant at 2 uM measured after 72 hrs in presence of amine oxidase suppressor aminoguanidine by LCMS analysis (reference value: 10588 +/- 3212 pmol/mg); format: functional
[14] = test system: L3.6pl; test: Effect on polyamine level in human L3.6PL cells assessed as phenylalanine level per mg protein in supernatant at 5 uM measured after 72 hrs in presence of amine oxidase suppressor aminoguanidine by LCMS analysis (reference value: 14299 +/- 7194 pmol/mg); format: functional
[15] = target: Large neutral amino acids transporter small subunit 1 (Homo sapiens) (UniProt Q01650); test: Induction of LAT1-mediated polyamine efflux in aminoguanidine pretreated human L3.6PL cells assessed as reduction in cell viability up to 15 uM by MTS assay; format: cell-based; conditions: TDE = time-dependent effect
[16] = test system: CHO-MG; test: Induction of polyamine efflux in aminoguanidine pretreated CHO-MG cells assessed as reduction in cell viability measured after 72 hrs in presence of spermine by MTS assay; format: ADME, cell-based, Cricetulus griseus; conditions: chinese hamster
[17] = target: Large neutral amino acids transporter small subunit 1 (Homo sapiens) (UniProt Q01650); test: Induction of LAT1-mediated polyamine efflux in human L3.6PL cells assessed as increase in [3H]leucine efflux at 60 uM measured after 30 mins at 37 degC by scintillation counting method; format: cell-based
Summary of the method: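 L3.6pl cells preloaded 5 min at 37°C with 3H-leucine and washed three times with cold HBSS. Compound (60 μM) given alone for 30 min at 37°C. Radioactivity of released 3H-leucine counted in the supernatant. Untreated and 100 μM unlabeled leucine lanes set the efflux range.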

[18] = test system: CHO-K1; test: Cytotoxicity against CHOK1 cells assessed as effect on cell growth up to 6 uM measured after 48 hrs by MTS assay; format: cell-based, Cricetulus griseus; conditions: chinese hamster, cho-k1, 48 h
[19] = test system: L3.6pl; test: Effect on polyamine level in human L3.6PL cells assessed as acetyl spermidine level per mg protein in supernatant at 5 uM measured after 72 hrs in presence of amine oxidase suppressor aminoguanidine by LCMS analysis (reference value: 1936 +/- 1365 pmol/mg); format: functional
[20] = test system: CHO-K1; test: Inhibition of polyamine transporter in DFMO-treated CHOK1 cells assessed as prevention of spermidine entry into cells by measuring rescue of DFMO-induced reduction in cell growth at 1 to 6 uM measured after 48 hrs in presence of amine oxidase suppressor aminoguanidine by MTS assay; format: cell-based; conditions: Cricetulus griseus
Summary of the method: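 CHO K1 cells (1000 cells/well) were pre-incubated 24 h with 1 mM aminoguanidine. They were then given fixed DFMO (4.2 mM) and spermidine (1 μM) plus increasing compound doses for 48 h at 37°C. EC50 is the concentration bringing MTS relative growth halfway between the DFMO+Spd and DFMO-only controls. Runs were done twice in triplicate, with SD.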

Large neutral amino acids transporter small subunit 1 (Homo sapiens), sequence (Q01650 whole entry): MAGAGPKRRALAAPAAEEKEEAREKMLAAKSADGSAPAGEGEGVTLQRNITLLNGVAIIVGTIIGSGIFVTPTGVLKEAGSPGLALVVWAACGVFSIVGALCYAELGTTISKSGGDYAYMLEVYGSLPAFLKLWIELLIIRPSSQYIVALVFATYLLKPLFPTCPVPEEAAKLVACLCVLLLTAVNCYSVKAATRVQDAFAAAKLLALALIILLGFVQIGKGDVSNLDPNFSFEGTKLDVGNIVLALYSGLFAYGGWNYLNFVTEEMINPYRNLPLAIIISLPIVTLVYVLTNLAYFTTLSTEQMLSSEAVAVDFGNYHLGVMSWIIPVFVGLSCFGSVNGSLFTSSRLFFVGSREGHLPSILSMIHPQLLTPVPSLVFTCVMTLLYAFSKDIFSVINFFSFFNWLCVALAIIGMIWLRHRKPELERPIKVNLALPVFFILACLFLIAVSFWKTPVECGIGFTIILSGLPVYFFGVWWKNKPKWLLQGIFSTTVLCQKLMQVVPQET

Activity [12]: 77 pmol/mg
Activity [17]: Active
SMILES: CC(C)CCN1CCN([C@@H](CNCc2ccccc2)CC2CCCCC2)C[C@@H]1CC(C)C
Activity [1]: Non-Toxic
Activity [2]: inactive
Activity [3]: Non-Toxic
Activity [4]: 34033 pmol/mg
Activity [5]: 15951 pmol/mg
Activity [6]: Non-Toxic
Activity [7]: 20231 pmol/mg
Activity [8]: 297 pmol/mg
Activity [9]: 167 pmol/mg
Activity [10]: Active
Activity [11]: Active
Activity [13]: 9249 pmol/mg
Activity [14]: 160462 pmol/mg
Activity [15]: Tde
Activity [16]: Active
Activity [18]: Non-Toxic
Activity [19]: 1706 pmol/mg
inhibition [20]: inactive
